# Data published in ChEMBL document CHEMBL3286094, “Synthesis and biological evaluation of novel bisbenzimidazoles as Escherichia coli topoisomerase IA inhibitors and potential antibacterial agents” (J Med Chem, 2014).
# pIC50: −log10 of the molar value. The source made the active and inactive calls. The rule behind the calls is not given here.
# Legend:
# Escherichia coli [1] = experiment: Antibacterial activity against ampicillin/chloramphenicol/tetracycline/trimethoprim/ciprofloxacin-resistant Escherichia coli KK45 isolated from water source assessed as growth inhibition after 18 to 24 hrs by broth microdilution method
# Escherichia coli [2] = experiment: Antibacterial activity against multidrug-resistant Escherichia coli IS 54 isolated from water source assessed as growth inhibition after 18 to 24 hrs by broth microdilution method; conditions: IS 54, Water
# Escherichia coli [3] = experiment: Antibacterial activity against ampicillin/trimethoprim/cefazolinl/piperacillin/cefuroxime/cefoxitine/cefepime/cefotaxime-resistant Escherichia coli KP21 isolated from water source assessed as growth inhibition after 18 to 24 hrs by broth microdilution method
# Escherichia coli [4] = experiment: Antibacterial activity against chloroamphenicol/ampicillin/kanamycin/trimethoprim/ciprofloxacin/nalidixic acid-resistant Escherichia coli 85 assessed as growth inhibition after 18 to 24 hrs by broth microdilution method; type: functional
# Escherichia coli [5] = experiment: Antibacterial activity against ampicillin/trimethoprim/nalidixic acid-resistant Escherichia coli 118 assessed as growth inhibition after 18 to 24 hrs by broth microdilution method; type: functional
# Escherichia coli [6] = experiment: Antibacterial activity against tetracycline/trimethoprim-resistant Escherichia coli IST isolated from water source assessed as growth inhibition after 18 to 24 hrs by broth microdilution method
# Escherichia coli [7] = experiment: Antibacterial activity against cefazolinl/ampicillin/piperacillin/cefuroxime/cefepime/cefotaxime/tetracycline/trimethoprim-resistant Escherichia coli KK16 isolated from water source assessed as growth inhibition after 18 to 24 hrs by broth microdilution method
# Escherichia coli [8] = experiment: Inhibition of Escherichia coli DNA gyrase using relaxed pHOT1 plasmid DNA as substrate assessed as inhibition of DNA supercoiling up to 100 uM after 30 mins by agarose gel electrophoresis
# Escherichia coli [9] = experiment: Bactericidal activity against ampicillin/tetracycline-resistant Escherichia coli IP18 isolated from water source by agar plating method
# Escherichia coli [10] = experiment: Antibacterial activity against cefazolinl/ampicillin/piperacillin/cefuroxime/cefepime/cefotaxime/tetracycline/ciprofloxacin-resistant Escherichia coli NG3 isolated from water source assessed as growth inhibition after 18 to 24 hrs by broth microdilution method
# Escherichia coli [11] = experiment: Antibacterial activity against ampicillin/chloramphenicol/ciprofloxacin/gentamicin/tetracycline-resistant Escherichia coli 401 assessed as growth inhibition after 18 to 24 hrs by broth microdilution method; type: functional
# [12] = Inhibition of Escherichia coli DNA topoisomerase-1A using supercoiled pHOT1 plasmid DNA as substrate assessed as inhibition of DNA relaxation after 30 mins by agarose gel electrophoresis
# Outline: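 Supercoiled plasmid DNA incubated with E. coli Topo IA in the presence of compound at […]. Relaxation products were resolved by electrophoresis on 1% agarose gel.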
# Escherichia coli [13] = experiment: Bactericidal activity against ampicillin/trimethoprim/cefazolinl/piperacillin/cefuroxime/cefoxitine/cefepime/cefotaxime-resistant Escherichia coli KP21 isolated from water source by agar plating method
# Escherichia coli [14] = experiment: Bactericidal activity against ampicillin/chloramphenicol/tetracycline/trimethoprim/ciprofloxacin-resistant Escherichia coli KK45 isolated from water source by agar plating method
# Escherichia coli [15] = experiment: Antibacterial activity against ampicillin/ciprofloxacin/gentamicin/tetracycline-resistant Escherichia coli 555 assessed as growth inhibition after 18 to 24 hrs by broth microdilution method; type: functional
# Escherichia coli [16] = experiment: Antibacterial activity against ampicillin/tetracycline/gentamicin-resistant Escherichia coli 451 assessed as growth inhibition after 18 to 24 hrs by broth microdilution method; type: functional
# Escherichia coli [17] = experiment: Antibacterial activity against ampicillin/kanamycin/trimethoprim/tetracyclin/ciprofloxacin/nalidixic acid-resistant Escherichia coli 81 assessed as growth inhibition after 18 to 24 hrs by broth microdilution method; type: functional
# Escherichia coli [18] = experiment: Antibacterial activity against ampicillin/tetracycline-resistant Escherichia coli IP18 isolated from water source assessed as growth inhibition after 18 to 24 hrs by broth microdilution method
# Escherichia coli [19] = experiment: Antibacterial activity against chloramphenicol/ampicillin/kanamycin/trimethoprim/ciprofloxacin/nalidixic acid-resistant Escherichia coli 132 assessed as growth inhibition after 18 to 24 hrs by broth microdilution method; type: functional
# Escherichia coli [20] = experiment: Bactericidal activity against ampicillin/chloramphenicol/ciprofloxacin/gentamicin/tetracycline-resistant Escherichia coli 401 by agar plating method; type: functional
# Escherichia coli [21] = experiment: Bactericidal activity against ampicillin/kanamycin/trimethoprim/tetracyclin/ciprofloxacin/nalidixic acid-resistant Escherichia coli 81 by agar plating method; type: functional
# Escherichia coli [22] = experiment: Bactericidal activity against ampicillin/tetracycline/piperacillin-resistant Escherichia coli WB31 isolated from water source by agar plating method
# Escherichia coli [23] = experiment: Bactericidal activity against ampicillin/trimethoprim/piperacillin-resistant Escherichia coli MKNJ isolated from water source by agar plating method
# Escherichia coli [24] = experiment: Bactericidal activity against chloramphenicol/ampicillin/trimethoprim/ciprofloxacin/nalidixic acid-resistant Escherichia coli 59 by agar plating method; type: functional
# Homo sapiens = species on record: Homo sapiens; experiment: Inhibition of human DNA topoisomerase-1B using supercoiled pHOT1 plasmid DNA as substrate assessed as inhibition of DNA relaxation at 100 uM after 30 mins by agarose gel electrophoresis
# Escherichia coli [25] = experiment: Antibacterial activity against Escherichia coli ATCC 25922 assessed as growth inhibition after 18 to 24 hrs by broth microdilution method; type: functional
# Escherichia coli [26] = experiment: Bactericidal activity against ampicillin/ciprofloxacin/gentamicin/tetracycline-resistant Escherichia coli 555 by agar plating method; type: functional
# Escherichia coli [27] = experiment: Bactericidal activity against chloramphenicol/ampicillin/kanamycin/trimethoprim/ciprofloxacin/nalidixic acid-resistant Escherichia coli 132 by agar plating method; type: functional
# Escherichia coli [28] = experiment: Bactericidal activity against ampicillin/tetracycline/gentamicin-resistant Escherichia coli 451 by agar plating method; type: functional
# Escherichia coli [29] = experiment: Bactericidal activity against Escherichia coli DH5[alpha] by agar plating method; type: functional
# Escherichia coli [30] = experiment: Antibacterial activity against gentamicin/kanamycin/tetracycline/nalidixic acid-resistant Escherichia coli 360 assessed as growth inhibition after 18 to 24 hrs by broth microdilution method; type: functional
# Escherichia coli [31] = experiment: Antibacterial activity against chloramphenicol/ampicillin/trimethoprim/ciprofloxacin/nalidixic acid-resistant Escherichia coli 59 assessed as growth inhibition after 18 to 24 hrs by broth microdilution method; type: functional
# Escherichia coli [32] = experiment: Antibacterial activity against multidrug-resistant Escherichia coli IP9 isolated from water source assessed as growth inhibition after 18 to 24 hrs by broth microdilution method
smiles,measurement,setting,value
CCOc1ccc(-c2nc3ccc(-c4nc5ccc(N6CCN(CCN(C)C)CC6)cc5[nH]4)cc3[nH]2)cc1,MIC50,Escherichia coli [1],16 µg/mL
same,MIC90,Escherichia coli [1],29.4 µg/mL
same,MIC50,Escherichia coli [2],32 µg/mL
same,MIC90,Escherichia coli [2],60.6 µg/mL
same,MIC50,Escherichia coli [3],32 µg/mL
same,MIC90,Escherichia coli [3],61.4 µg/mL
same,MIC50,Escherichia coli [4],16 µg/mL
same,MIC90,Escherichia coli [4],28.6 µg/mL
same,MIC50,Escherichia coli [5],8 µg/mL
same,MIC90,Escherichia coli [5],15.2 µg/mL
same,MIC50,Escherichia coli [6],32 µg/mL
same,MIC90,Escherichia coli [6],60.6 µg/mL
same,MIC50,Escherichia coli [7],16 µg/mL
same,MIC90,Escherichia coli [7],27.6 µg/mL
same,inhibition,Escherichia coli [8],inactive
same,MBC,Escherichia coli [9],32 µg/mL
same,MIC50,Escherichia coli [10],8 µg/mL
same,MIC90,Escherichia coli [10],15 µg/mL
same,MIC50,Escherichia coli [11],16 µg/mL
same,MIC90,Escherichia coli [11],30.4 µg/mL
same,pIC50,[12],5.03
same,MBC,Escherichia coli [13],64 µg/mL
same,MBC,Escherichia coli [14],32 µg/mL
same,MIC50,Escherichia coli [15],32 µg/mL
same,MIC90,Escherichia coli [15],60.4 µg/mL
same,MIC50,Escherichia coli [16],32 µg/mL
same,MIC90,Escherichia coli [16],55.3 µg/mL
same,MIC50,Escherichia coli [17],32 µg/mL
same,MIC90,Escherichia coli [17],60.2 µg/mL
same,MIC50,Escherichia coli [18],16 µg/mL
same,MIC90,Escherichia coli [18],30.6 µg/mL
same,MIC50,Escherichia coli [19],64 µg/mL
same,MIC90,Escherichia coli [19],123 µg/mL
same,MBC,Escherichia coli [20],32 µg/mL
same,MBC,Escherichia coli [21],64 µg/mL
same,MBC,Escherichia coli [22],32 µg/mL
same,MBC,Escherichia coli [23],32 µg/mL
same,MBC,Escherichia coli [24],32 µg/mL
same,inhibition,Homo sapiens,inactive
same,MIC50,Escherichia coli [25],8 µg/mL
same,MIC90,Escherichia coli [25],26.6 µg/mL
same,MBC,Escherichia coli [26],64 µg/mL
same,MBC,Escherichia coli [27],128 µg/mL
same,MBC,Escherichia coli [28],64 µg/mL
same,MBC,Escherichia coli [29],2 µg/mL
same,MIC50,Escherichia coli [30],64 µg/mL
same,MIC90,Escherichia coli [30],121 µg/mL
same,MIC50,Escherichia coli [31],16 µg/mL
same,MIC90,Escherichia coli [31],28.8 µg/mL
same,MIC50,Escherichia coli [32],64 µg/mL
same,MIC90,Escherichia coli [32],118 µg/mL
COc1ccc(-c2nc3ccc(-c4nc5ccc(N6CCN(c7ncccn7)CC6)cc5[nH]4)cc3[nH]2)cc1OC,MIC50,Escherichia coli [1],16 µg/mL
same,MIC90,Escherichia coli [1],30.2 µg/mL
same,MIC50,Escherichia coli [2],32 µg/mL
same,MIC90,Escherichia coli [2],61.6 µg/mL
same,MIC50,Escherichia coli [3],32 µg/mL
same,MIC90,Escherichia coli [3],60.5 µg/mL
same,MIC50,Escherichia coli [4],32 µg/mL
same,MIC90,Escherichia coli [4],55.8 µg/mL
same,MIC50,Escherichia coli [5],4 µg/mL
same,MIC90,Escherichia coli [5],7.4 µg/mL
same,MIC50,Escherichia coli [6],16 µg/mL
same,MIC90,Escherichia coli [6],30.8 µg/mL
same,MIC50,Escherichia coli [7],16 µg/mL
same,MIC90,Escherichia coli [7],30.4 µg/mL
same,inhibition,Escherichia coli [8],inactive
same,MBC,Escherichia coli [9],32 µg/mL
same,MIC50,Escherichia coli [10],16 µg/mL
same,MIC90,Escherichia coli [10],30.6 µg/mL
same,MIC50,Escherichia coli [11],16 µg/mL
same,MIC90,Escherichia coli [11],29 µg/mL
same,pIC50,[12],5.21
same,MBC,Escherichia coli [13],64 µg/mL
same,MBC,Escherichia coli [14],32 µg/mL
same,MIC50,Escherichia coli [15],32 µg/mL
same,MIC90,Escherichia coli [15],59.4 µg/mL
same,MIC50,Escherichia coli [16],16 µg/mL
same,MIC90,Escherichia coli [16],28.8 µg/mL
same,MIC50,Escherichia coli [17],16 µg/mL
same,MIC90,Escherichia coli [17],29.7 µg/mL
same,MIC50,Escherichia coli [18],16 µg/mL
same,MIC90,Escherichia coli [18],30.8 µg/mL
same,MIC50,Escherichia coli [19],64 µg/mL
same,MIC90,Escherichia coli [19],122 µg/mL
same,MBC,Escherichia coli [20],32 µg/mL
same,MBC,Escherichia coli [21],32 µg/mL
same,MBC,Escherichia coli [22],32 µg/mL
same,MBC,Escherichia coli [23],64 µg/mL
same,MBC,Escherichia coli [24],32 µg/mL
same,inhibition,Homo sapiens,Active
same,MIC50,Escherichia coli [25],32 µg/mL
same,MIC90,Escherichia coli [25],49 µg/mL
same,MBC,Escherichia coli [26],64 µg/mL
same,MBC,Escherichia coli [27],128 µg/mL
same,MBC,Escherichia coli [28],32 µg/mL
same,MBC,Escherichia coli [29],4 µg/mL
same,MIC50,Escherichia coli [30],> 128 µg/mL
same,MIC50,Escherichia coli [31],16 µg/mL
same,MIC90,Escherichia coli [31],30.2 µg/mL
same,MIC50,Escherichia coli [32],128 µg/mL
